Data published in ChEMBL document CHEMBL3797026, “Caatinga plants: Natural and semi-synthetic compounds potentially active against Trichomonas vaginalis” (Bioorg Med Chem Lett, 2016).
pIC50: −log10 of the molar value. ≈ marks a conversion by molar mass, not a printed value. Calls of active or inactive are those of the source. The rule behind the calls is not given here.

What was measured:
[1] = system: Trichomonas vaginalis; assay: Antitrichomonal activity against metronidazole-sensitive Trichomonas vaginalis ATCC 30236 clinical isolate trophozoites assessed as parasite viability at 100 uM after 24 hrs by trypan blue dye based hemocytometry; assay type: functional
Method in brief: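 Single-concentration screen at 100 µM with trophozoites at 1.0 × 10^5/mL. Incubation was 24 h at 37 °C in 5.0% CO2, with a 0.62% DMSO vehicle control and 100 µM metronidazole as positive control. Viable parasites were counted by hemocytometer using motility, normal morphology and 0.2% trypan blue exclusion, and reported as % of untreated. Three experiments were run in triplicate.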

[2] = system: Trichomonas vaginalis; assay: Antitrichomonal activity against metronidazole-resistant Trichomonas vaginalis TV-LACM2R clinical isolate trophozoites; assay type: functional
[3] = system: Trichomonas vaginalis; assay: Antitrichomonal activity against metronidazole-resistant Trichomonas vaginalis TV-LACM2R clinical isolate trophozoites assessed as reduction in parasite viability at 15 uM after 24 hrs by trypan blue dye based hemocytometry; assay type: functional
Method in brief: (§1)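 Trophozoites at 1.0 × 10^5/mL were incubated 24 h at 37 °C in 5.0% CO2. Viable parasites were counted by hemocytometer, judged by motility, normal morphology and exclusion of 0.2% trypan blue. Viability is expressed as a percentage of untreated parasites. Three independent parasite suspensions were each run in triplicate, reported as mean ± SD.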

[4] = Cytotoxicity against african green monkey Vero cells assessed as reduction in cell viability after 24 hrs by MTT assay; assay type: cell-based; conditions: chlorocebus sabaeus
[5] = Cytotoxicity against african green monkey Vero cells assessed as reduction in cell viability after 48 hrs by MTT assay; assay type: cell-based; conditions: chlorocebus sabaeus
[6] = Selectivity index, ratio of CC50 for HMVII cells to IC50 for metronidazole-sensitive Trichomonas vaginalis ATCC 30236 clinical isolate trophozoites after 24 hrs; assay type: functional
Method in brief: (§2)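 Selectivity index calculated as CC50 in the mammalian line (MTT, 24 or 48 h exposure) divided by the anti-T. vaginalis IC50.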

[7] = Selectivity index, ratio of CC50 for HMVII cells to IC50 for metronidazole-sensitive Trichomonas vaginalis ATCC 30236 clinical isolate trophozoites after 48 hrs; assay type: functional; method in brief: as §2
[8] = Selectivity index, ratio of CC50 for african green monkey Vero cells to IC50 for metronidazole-sensitive Trichomonas vaginalis ATCC 30236 clinical isolate trophozoites after 24 hrs; assay type: functional; method in brief: as §2
[9] = Selectivity index, ratio of CC50 for african green monkey Vero cells to IC50 for metronidazole-sensitive Trichomonas vaginalis ATCC 30236 clinical isolate trophozoites after 48 hrs; assay type: functional; method in brief: as §2
[10] = system: Trichomonas vaginalis; assay: Antitrichomonal activity against metronidazole-sensitive Trichomonas vaginalis ATCC 30236 clinical isolate trophozoites assessed as decrease in parasite viability at 50 to 100 uM after 24 hrs by trypan blue dye based hemocytometry; assay type: functional, organism-based
Method in brief: (§3)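 Trophozoites (1.0 × 10^5/mL) were cultured in TYM and exposed to a dilution series from 100 to 0.78 µM for 24 h. Viable counts were taken by hemocytometer with 0.2% trypan blue exclusion and compared with untreated parasites. To confirm the MIC, parasites were transferred to fresh TYM medium. Triplicates were run with three independent cultures.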

[11] = system: Trichomonas vaginalis; assay: Antitrichomonal activity against metronidazole-sensitive Trichomonas vaginalis ATCC 30236 clinical isolate trophozoites assessed as reduction of parasite viability after 2 hrs by FDA/PI dye staining based flow cytometry relative to control; assay type: functional
Method in brief: (§4)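 Flow cytometry: parasites were exposed or not to 50 µM for 0, 2, 4, 6 and 12 h, then co-stained with FDA and PI (10 µg/mL each) for 20 min. FDA-retaining cells with intact membranes were scored viable and PI-positive cells nonviable. Three parasite suspensions were tested in triplicate.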

[12] = system: Trichomonas vaginalis; assay: Antitrichomonal activity against metronidazole-sensitive Trichomonas vaginalis ATCC 30236 clinical isolate trophozoites assessed as parasite viability after 24 hrs by trypan blue dye based hemocytometry; assay type: functional, organism-based; conditions: ATCC 30236, 24 h; method in brief: as §3
[13] = system: Trichomonas vaginalis; assay: Antitrichomonal activity against metronidazole-sensitive Trichomonas vaginalis ATCC 30236 clinical isolate trophozoites assessed as inhibition of parasite growth at 50 uM after 12 to 24 hrs by hemocytometry; assay type: functional, organism-based
Method in brief: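 Kinetic growth curve: trophozoites (1.0 × 10^5/mL) were incubated with or without 50 µM for 2, 4, 6, 12, 24, 48, 72 and 96 h. Parasites were counted by hemocytometer and expressed as trophozoites/mL relative to untreated controls.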

[14] = system: Trichomonas vaginalis; assay: Antitrichomonal activity against metronidazole-sensitive Trichomonas vaginalis ATCC 30236 clinical isolate trophozoites assessed as parasite viability after 2 to 12 hrs by FDA/PI dye staining based flow cytometry; assay type: functional, organism-based; method in brief: as §4
[15] = system: Trichomonas vaginalis; assay: Antitrichomonal activity against metronidazole-sensitive Trichomonas vaginalis ATCC 30236 clinical isolate trophozoites assessed as parasite shape disruption at 50 uM after 2 hrs by scanning electron microscopy; assay type: functional, organism-based
Method in brief: (§5)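 Scanning EM: trophozoites (1.0 × 10^5/mL) were treated or not with 50 µM. They were fixed in 2.5% glutaraldehyde in 0.1 M sodium cacodylate pH 7.2, post-fixed in 1.0% OsO4 in the same buffer, and dehydrated in acetone. Untreated trophozoites served as control.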

[16] = system: Trichomonas vaginalis; assay: Antitrichomonal activity against metronidazole-sensitive Trichomonas vaginalis ATCC 30236 clinical isolate trophozoites assessed as rounded parasite at 50 uM after 2 hrs by scanning electron microscopic analysis; assay type: functional, organism-based; method in brief: as §5
[17] = system: Trichomonas vaginalis; assay: Antitrichomonal activity against metronidazole-sensitive Trichomonas vaginalis ATCC 30236 clinical isolate trophozoites assessed as membrane projections and holes at 50 uM after 2 hrs by scanning microscopic analysis; assay type: functional, organism-based; method in brief: as §5
[18] = system: Trichomonas vaginalis; assay: Antitrichomonal activity against metronidazole-sensitive Trichomonas vaginalis ATCC 30236 clinical isolate trophozoites assessed as undulating membrane at 50 uM after 2 hrs by scanning electron microscopic analysis; assay type: functional, organism-based; method in brief: as §5
[19] = system: Trichomonas vaginalis; assay: Antitrichomonal activity against metronidazole-sensitive Trichomonas vaginalis ATCC 30236 clinical isolate trophozoites assessed as appearance of flagella at 50 uM after 2 hrs by scanning electron microscopic analysis; assay type: functional, organism-based; method in brief: as §5
[20] = system: Trichomonas vaginalis; assay: Antitrichomonal activity against metronidazole-resistant Trichomonas vaginalis TV-LACM2R clinical isolate trophozoites assessed as reduction in parasite viability at 12.5 uM after 24 hrs by trypan blue dye based hemocytometry; assay type: functional, organism-based; method in brief: as §1
[21] = system: Trichomonas vaginalis; assay: Antitrichomonal activity against metronidazole-resistant Trichomonas vaginalis TV-LACM2R clinical isolate trophozoites assessed as reduction in parasite viability at 12.5 uM after 24 hrs by trypan blue dye based hemocytometry in presence of metronidazole; assay type: functional, organism-based; method in brief: as §1
[22] = Cytotoxicity against HMVII cells assessed as reduction in cell viability at 50 uM after 24 hrs by MTT assay; assay type: cell-based; conditions: human, hmv-2, 24 h
Method in brief: (§6)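 MTT assay: cells were grown in DMEM with 10% FBS at 37 °C in 5% CO2 and seeded at 3.0 × 10^4 or 1.0 × 10^4 cells/well overnight. Medium was replaced with fresh medium with or without 50 µM, with 0.2% Triton X-100 as positive control, for 24 or 48 h. MTT (0.5 mg/mL) was added for 1 h, formazan was dissolved in DMSO and read at 570 nm. Triplicates.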

[23] = system: HeLa; assay: Cytotoxicity against human HeLa cells assessed as reduction in cell viability at 50 uM after 24 hrs by MTT assay; assay type: cell-based; method in brief: as §6
[24] = Cytotoxicity against HMVII cells assessed as reduction in cell viability at 50 uM after 48 hrs by MTT assay; assay type: cell-based; conditions: human, hmv-2, 48 h; method in brief: as §6
[25] = system: HeLa; assay: Cytotoxicity against human HeLa cells assessed as reduction in cell viability at 50 uM after 48 hrs by MTT assay; assay type: cell-based; method in brief: as §6
[26] = system: Vero; assay: Cytotoxicity against african green monkey Vero cells assessed as reduction in cell viability at 50 uM after 24 to 48 hrs by MTT assay; assay type: cell-based; conditions: chlorocebus sabaeus; method in brief: as §6
[27] = Cytotoxicity against HMVII cells assessed as reduction in cell viability after 24 hrs by MTT assay; assay type: cell-based, HMV-2; conditions: human
[28] = Cytotoxicity against HMVII cells assessed as reduction in cell viability after 48 hrs by MTT assay; assay type: cell-based, HMV-2; conditions: human

## CCCCCC(=O)O[C@H]1CC[C@]2(C)[C@H]3CC=C4[C@@H]5CC(C)(C)CC[C@]5(C)CC[C@@]4(C)[C@]3(C)CC[C@H]2C1(C)C
[1]
  Activity: 62.8%

## C=C(C)[C@@H]1CC[C@]2(C)CC[C@]3(C)[C@H](CC[C@@H]4[C@@]5(C)CC[C@H](OC(=O)CCCCC)C(C)(C)[C@@H]5CC[C@]43C)[C@@H]12
[1]
  Activity: 71.4%

## CCCCCC(=O)O[C@H]1CC[C@]2(C)[C@H]3CC=C4[C@@H]5[C@@H](C)[C@H](C)CC[C@]5(C)CC[C@@]4(C)[C@]3(C)CC[C@H]2C1(C)C
[1]
  Activity: 56.2%

## C[C@H]1[C@H](C)CC[C@]2(C)CC[C@]3(C)C(=CC[C@@H]4[C@@]5(C)CC[C@H](O)C(C)(C)[C@@H]5CC[C@]43C)[C@H]12
[1]
  Activity: 76.1%

## CC(=O)O[C@H]1CC[C@]2(C)[C@H]3CC=C4[C@@H]5[C@@H](C)[C@H](C)CC[C@]5(C)CC[C@@]4(C)[C@]3(C)CC[C@H]2C1(C)C
[1]
  Activity: 56.4%

## C=C(C)[C@@H]1CC[C@]2(C)CC[C@]3(C)[C@H](CC[C@@H]4[C@@]5(C)CC[C@H](OC(C)=O)C(C)(C)[C@@H]5CC[C@]43C)[C@@H]12 [LUPENYL ACETATE]
[1]
  Activity: 59.8%

## C=C(C)[C@@H]1CC[C@]2(C)CC[C@]3(C)[C@H](CC[C@@H]4[C@@]5(C)CC[C@H](O)C(C)(C)[C@@H]5CC[C@]43C)[C@@H]12 [LUPEOL]
[1]
  Activity: 117.8%

## Cc1ncc([N+](=O)[O-])n1CCO [METRONIDAZOLE]
[1]
  Activity: 0%
[2]
  MIC: 73 µM (≈ 12.5 µg/mL)
[3]
  Activity: 80%

## CC1(C)CC[C@]2(C(=O)O)CC[C@]3(C)C(=CC[C@@H]4[C@@]5(C)CC[C@H](O)C(C)(C)[C@@H]5CC[C@]43C)[C@@H]2C1 [OLEANOLIC_ACID]
[1]
  Activity: 78.3%

## C[C@H]1[C@H](C)CC[C@]2(C(=O)O)CC[C@]3(C)C(=CC[C@@H]4[C@@]5(C)CC[C@H](O)C(C)(C)[C@@H]5CC[C@]43C)[C@H]12 [URSOLIC ACID]
[4]
  CC50 at 24 h: 31.9 µM
[5]
  CC50 at 48 h: 35.9 µM
[6]
  Ratio CC50/IC50: 4.13
[7]
  Ratio CC50/IC50: 1.97
[8]
  Ratio CC50/IC50: 0.9
[9]
  Ratio CC50/IC50: 1.02
[10]
  Activity: Active
[11]
  Activity: 98%
[1]
  Activity: 0%
[12]
  pIC50: 4.45
  MIC: 50 µM (≈ 22.8 µg/mL)
[13]
  growth inhibition (GI): Active
[14]
  Activity: Active
[15]
  Activity: Active
[16]
  Activity: Active
[17]
  Activity: Active
[18]
  Activity: Active
[19]
  Activity: Active
[20]
  Activity: Active
[21]
  Activity: Active
[22]
  Activity: 60%
[23]
  Activity: 50%
[24]
  Activity: 90%
[25]
  Activity: 90%
[26]
  Activity: 30%
[27]
  CC50 at 24 h: 146 µM
[28]
  CC50 at 48 h: 69.5 µM

## CC(=O)O[C@H]1CC[C@]2(C)[C@H]3CC=C4[C@@H]5CC(C)(C)CC[C@]5(C)CC[C@@]4(C)[C@]3(C)CC[C@H]2C1(C)C [beta-AMYRIN ACETATE]
[1]
  Activity: 54.5%

## CC1(C)CC[C@]2(C)CC[C@]3(C)C(=CC[C@@H]4[C@@]5(C)CC[C@H](O)C(C)(C)[C@@H]5CC[C@]43C)[C@@H]2C1 [beta-AMYRIN]
[1]
  Activity: 84.3%
